Sampled rows, rich in hits. Any-hit rate of the full collection: about 3.8%.
MrgX1 agonist = agonists of human MrgX1 receptor, primary screen, HEK293 cells, Fluo-4 calcium flux | B-score at 10 µM | Fluo-4 calcium fluorescence, agonist mode; active compounds read high | AID 588627, 2011 | Mas-related G-protein coupled receptor member X1 (Homo sapiens), Q96LB2 | 310,000 compounds, 0.44% hits;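 active = calcium response B-score plate-corrected fluorescence ratio at least 3 library SD, with starting fluorescence B-score inside 5 SD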
Target sequence (Q96LB2 whole entry, looked up): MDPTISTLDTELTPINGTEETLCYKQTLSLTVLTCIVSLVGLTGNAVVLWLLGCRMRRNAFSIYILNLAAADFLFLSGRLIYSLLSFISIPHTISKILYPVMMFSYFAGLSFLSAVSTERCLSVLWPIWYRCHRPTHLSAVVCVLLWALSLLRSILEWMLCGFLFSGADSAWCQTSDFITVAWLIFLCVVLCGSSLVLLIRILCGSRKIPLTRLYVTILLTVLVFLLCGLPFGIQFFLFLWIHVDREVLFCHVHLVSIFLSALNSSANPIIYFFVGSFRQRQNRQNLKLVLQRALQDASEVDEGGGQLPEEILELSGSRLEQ
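Test system: HEK293 cells stably expressing human MrgX1 receptor; amount: 15,000 cells per well; doses: compound delivered in addition one of three; times: overnight plating before 1 h dye loading; detection: Fluo-4 NW calcium-flux fluorescence, kinetic read; read-out basis: B-scored fluorescence response ratio; controls: positive and negative controls per plate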
MrgX1 PAM = positive allosteric modulators of MrgX1, primary screen, HEK293 cells, Fluo-4 calcium flux | FDSS; active compounds read high | B-score at 10 µM | 310,000 compounds, 0.63% hits;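 active = plate-corrected calcium response at least 3 library SD above typical, normal starting fluorescence, not activating the receptor alone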;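 note: compound read alongside a low EC10 to EC30 dose of BAM8-22 agonist; peak minus trough fluorescence over baseline measured at the second addition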
Hep lipid drop = inhibitors of hepatocyte lipid droplet formation, primary screen, imaging, high-throughput imaging, BODIPY stain; inhibition, % at 6.5 µM; AID 1656, 2009; 240,000 compounds, 0.4% hits; AML12 mouse hepatocytes, oleate lipid droplets;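 active = lipid droplet intensity inhibited by at least 50%, with more than 500 cells counted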
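Assay system: AML12 mouse liver cells | Compound dosing: One dose, 6.5 µM compound | Read-out basis: Droplet intensity reduction, % inhibition | Measured by: Fluorescence imaging, 20x objective, two fields per well | Schedule: Overnight treatment with compound plus oleate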
RGS4 act = RGS4 potentiators or activators, primary screen, cell-based, HEK293 M3R inducible RGS4, calcium flux. 310,000 compounds, 0.92% hits. AID 463111, 2010. carbachol calcium flux Fluo4; active compounds read low. B-score at 10 µM;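 active = B-score of the integrated calcium signal more than 4 SD below the library mean, with starting fluorescence not abnormally high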;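 note: negative B-score means reduced calcium response which marks RGS4 activation or potentiation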
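Material: Inducible-RGS4 HEK293 cells carrying M3 receptor; also added: carbachol at ECmax as muscarinic agonist stimulus; incubation: compound preincubation 20 min at room temperature before agonist; signal: Fluo4-AM (2 µM) calcium-flux fluorescence, kinetic read; measure: integrated calcium ratio converted to B score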
MrgX1 antag = antagonists of human MrgX1 receptor, primary screen, HEK293 cells, Fluo-4 calcium flux; BAM8-22 antagonism; active compounds read low; B-score at 10 µM; 310,000 compounds, 1.3% hits;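 active = calcium-response B-score plate-corrected more than 3 library SD below zero, starting fluorescence within 5 deviations, no agonist response on first addition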;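 note: peak minus trough fluorescence over baseline after final BAM8-22 challenge near maximal dose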
RGS4 block = RGS4 inhibitors, primary screen, cell-based, HEK293 M3R inducible RGS4, calcium flux; B-score at 10 µM; Fluo-4 calcium flux; active compounds read high; triggered by carbachol at its EC20; AID 463165, 2010; 310,000 compounds, 0.45% hits;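 active = B-score, a plate-corrected calcium signal, over three deviations above library mean, with baseline fluorescence within five deviations of library mean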;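 note: RGS4 expression induced by doxycycline in cells with stable M3 receptor; B-score is computed from the integrated fluorescence ratio over baseline after carbachol; higher B-score means a larger calcium signal and so more RGS4 inhibition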
Target sequence (P49798 whole entry, looked up): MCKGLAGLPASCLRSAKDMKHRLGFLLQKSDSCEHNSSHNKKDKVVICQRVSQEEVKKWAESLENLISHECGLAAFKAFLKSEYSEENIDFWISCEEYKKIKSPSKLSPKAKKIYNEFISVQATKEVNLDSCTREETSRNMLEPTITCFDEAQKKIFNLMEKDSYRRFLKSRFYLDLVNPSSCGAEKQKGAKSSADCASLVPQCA
Numbers without * were called inactive; i = inactive; . = no result shown.

SMILES	MrgX1 agonist	MrgX1 PAM	Hep lipid drop	RGS4 act	MrgX1 antag	RGS4 block
O=C(NN1C(=O)/C(=C/C=C/c2ccco2)SC1=S)c1ccccc1O	i	i	9	i	-4.6*	i
COc1ccc(CCNC(=O)CSc2nncn2N)cc1OC	i	i	0	i	i	i
Cc1nccn1-c1c([N+](=O)[O-])c(=O)n(C)c2ccccc12	i	i	-2	i	i	i
CCO[C@@H]1OC(C(=O)NC2CC2)=C[C@H](c2coc3ccccc3c2=O)[C@H]1CCCO	i	i	.	i	i	i
CC(C)N(C(=O)c1nn(C)c2c1CSc1ccccc1-2)C1CCCCC1	i	15*	-6	i	i	i
CCOC(=O)c1c(-c2ccccc2)nnn1-c1nc(OCC)nc(N2CCCCC2)n1	i	i	3	-8.7*	i	i
O=C(C[n+]1cc(Br)cc2ccccc21)c1ccc(Cl)cc1	i	7.4*	-10	i	i	i
COc1ccccc1NS(=O)(=O)c1ccc(O)c(C(=O)OCc2cccc([N+](=O)[O-])c2)c1	i	i	16	i	-6.5*	i
O=c1cc(CN2CCc3ccccc32)c2ccc(O)cc2o1	i	i	10	i	i	i
Cn1/c(=N\NC(=O)c2ccccc2Cl)sc2ccccc21	31*	i	5	i	i	i
CC(C)OC(=O)c1cc2c(ccn2C)n1CC(=O)N(Cc1ccccc1)c1ccc(F)cc1	i	i	-8	i	i	i
CNC(=O)c1cc2cc(OC)ccc2oc1=O	i	i	29	i	i	i
CC(C)(C)C(=O)Nc1sc2c(c1C#N)CCCCC2	i	i	4	i	i	i
CCOc1cc(/C=C2/NC(=O)NC2=O)cc([N+](=O)[O-])c1O	i	i	10	i	-7.7*	i
CN(C)c1ccnc(N(Cc2ccccc2)Cc2ccccc2)c1C#N	i	i	-2	-11*	i	i
Cc1cc(/C=N/n2c(COc3ccccc3C)nc3ccccc3c2=O)c(O)c([N+](=O)[O-])c1	i	i	0	i	-6.5*	i
CCC(NC(=O)c1ccccc1NC(=O)c1ccccc1)C(=O)O (configuration not stated)	i	i	.	i	i	i
CCOC(=O)C1CCN(S(=O)(=O)c2ccc(Cl)cc2)CC1	i	i	-6	i	i	i
Cc1ccc(S(=O)(=O)CCC(=O)c2cccc([N+](=O)[O-])c2)cc1	33*	i	0	i	i	i
Nc1c(C(=O)N/N=C/c2ccccc2Cl)oc2nc(-c3ccccc3)cc(-c3ccco3)c12	i	i	15	i	-7.7*	i
COc1ccccc1NC(=O)CCC(=O)N(Cc1ccc(OC)c(OC)c1)c1nccs1	i	i	5	i	-7.4*	i
CCn1ncc(/C=C/C(=O)NCc2cn(C)nc2C)c1C	i	i	.	i	-4.8*	i
Cn1ncc([N+](=O)[O-])c1C(=O)N/N=C/c1cccc([N+](=O)[O-])c1	i	i	0	i	-5.4*	i
CC1CCc2c(C(=O)NCc3ccccn3)csc2C1 (configuration not stated)	i	i	-4	i	i	i
Cc1ccc(Cc2c(C)nc3nc(SCC(=O)NCCCN4CCOCC4)nn3c2C)cc1	i	i	0	i	i	i
SMILES	MrgX1 agonist	MrgX1 PAM	Hep lipid drop	RGS4 act	MrgX1 antag	RGS4 block
CC1CCCN(CCOCCOc2ccc(Br)cc2Cl)C1 (configuration not stated)	i	i	2	-7.5*	i	i
CCOc1cc(N)c(Cl)cc1C(=O)NCC1CN(Cc2ccc(F)cc2)CCO1 (configuration not stated)	i	i	.	i	-8.6*	i
N#CC1=C(N)N2C(=C(C#N)C1c1ccccc1)Sc1ccccc12 (configuration not stated)	i	i	2	i	i	i
O=C(Nc1ccc(OC(F)(F)F)cc1)Nc1cccc([N+](=O)[O-])c1	i	i	17	i	-6.6*	i
COc1ccc(C(=O)N/N=C/c2sc3ccccc3c2O)cc1	39*	i	-11	i	i	i
COc1ccccc1C(C)NS(=O)(=O)c1cccs1 (configuration not stated)	i	i	-16	i	i	i
Cc1cc[n+](C(C)C(=O)c2ccc(-c3ccccc3)cc2)cc1 (configuration not stated)	i	i	3	-9.4*	i	i
Cc1cc(C)c2c(=O)n(CC(=O)Nc3cccc(Cl)c3C)sc2n1	i	9.5*	-1	i	i	i
COc1cc(/C=N/N=C(N)N)ccc1OCc1ccccc1Cl	i	6.5*	16	i	i	i
Cn1c(=O)c([N+](=O)[O-])c(NCc2ccc3c(c2)OCO3)c2ccccc21	i	i	-29	i	i	i
CC1=NOC(=O)/C1=C\c1ccc(-c2ccc(Cl)c(C(=O)O)c2)o1	.	.	10	i	.	i
Cc1cc(F)ccc1NCC(=O)Nc1ccccc1Br	i	i	-4	i	i	i
C=CCNC(=S)N1CCC(C(=O)c2ccc(Cl)cc2)CC1	i	i	8	i	i	i
O=C(OCC(=O)N(Cc1ccccc1)Cc1ccccc1)c1ccccc1NCCO	i	i	.	-9.3*	i	i
Cn1c(-c2c(N)n(CCc3ccccc3)c3nc4ccccc4nc23)nc2ccccc21	29*	i	-12	i	i	i
Cc1[nH]n(-c2ccccc2)c(=O)c1N=Nc1c(Cl)cccc1Cl	i	i	1	i	i	i
O=C(NCC1CCCO1)c1sc(=S)n2c1[nH]c(=O)c1ccc(C(=O)N3CCCCC3)cc12 (configuration not stated)	i	i	.	i	i	i
CCOc1ccc(NC(=O)NNC(=O)COc2ccc3ccccc3c2)cc1	i	i	4	i	-6.7*	i

Screening results (PubChem)
